Source: ChEMBL document CHEMBL3272173, “Synthesis and biological activity of peptide antagonists of luliberin (luteinizing hormone-releasing hormone)” (J Med Chem, 1979)
Peptide text beside a SMILES is read from it.

Columns and labels:
[1] = molecular target: T1, Gonadotropin-releasing hormone receptor (Rattus norvegicus) (UniProt P30969); assay: In vitro antagonist activity at GNRHR in CD rat anterior pituitary gland assessed as inhibition of LH-RH-stimulated LH release at compound to LH-RH molar ratio of 57 after 4 hrs by radioimmunoassay; conditions: concentration not given here
T1 sequence (whole entry): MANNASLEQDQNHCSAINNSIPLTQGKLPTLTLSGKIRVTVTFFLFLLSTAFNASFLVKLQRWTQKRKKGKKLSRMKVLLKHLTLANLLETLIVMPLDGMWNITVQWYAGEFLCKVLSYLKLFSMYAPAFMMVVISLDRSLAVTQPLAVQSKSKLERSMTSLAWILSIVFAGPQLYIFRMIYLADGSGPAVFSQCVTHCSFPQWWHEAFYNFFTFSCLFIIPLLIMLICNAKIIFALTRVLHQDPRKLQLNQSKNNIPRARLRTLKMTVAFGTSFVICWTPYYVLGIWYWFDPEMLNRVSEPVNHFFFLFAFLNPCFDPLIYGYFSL
Method in brief: (§1)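 Anterior pituitaries from diestrus CD rats (200-250 g) were dissociated enzymatically (collagenase, hyaluronidase, then Viokase). Cells were cultured 4 days at 1.67 × 10^5 cells/mL in DME with 10% horse serum and 2.5% fetal calf serum, then washed serum-free. Duplicate cultures received LH-RH (2-5 × 10^-10 M) with a single analogue concentration in serum-free DME for 4 h at 37 °C. LH in the medium was measured by RIA and reported as % inhibition of LH-RH-stimulated release.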

Rattus norvegicus [2] = assay: Antiovulatory activity in sc dosed CD rat assessed as blockade of ovulation administered as six doses at 1200, 1230, 1300, 1350, 1400 and 1450 hrs during proestrus stage measured during estrus stage by dissecting microscopic analysis; format: functional
Method in brief: (§2)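 Cycling Charles River CD rats were given six subcutaneous injections of analogue in 0.1 mL propylene glycol on the afternoon of proestrus, and controls received vehicle alone. Rats were killed the next morning (estrus). Ovulating animals were scored and ova in the oviducts were counted under a dissecting microscope.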

[3] = molecular target: T1, Gonadotropin-releasing hormone receptor (Rattus norvegicus); assay: In vitro antagonist activity at GNRHR in CD rat anterior pituitary gland assessed as ratio of molar concentration of compound to LH-RH for inhibition of LH-RH-stimulated LH release after 4 hrs by radioimmunoassay
Method in brief: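 Monolayers were cultured 4 days from dissociated anterior pituitary cells of diestrus CD rats. They were exposed in duplicate to LH-RH (2-5 × 10^-10 M) plus multiple analogue concentrations in serum-free DME for 4 h at 37 °C. LH in the medium was measured by radioimmunoassay. The ED50 molar ratio is the analogue:LH-RH molar ratio giving 50% inhibition of LH-RH-stimulated LH release.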

Rattus norvegicus [4] = assay: Antiovulatory activity in CD rat assessed as blockade of ovulation at 1 mg, sc administered as six doses at 1200, 1230, 1300, 1350, 1400 and 1450 hrs during proestrus stage measured during estrus stage by dissecting microscopic analysis; format: functional; method in brief: as §2
[5] = molecular target: T1, Gonadotropin-releasing hormone receptor (Rattus norvegicus); assay: In vitro antagonist activity at GNRHR in CD rat anterior pituitary gland assessed as inhibition of LH-RH-stimulated LH release at compound to LH-RH molar ratio of 4000 after 4 hrs by radioimmunoassay; conditions: concentration not given here; method in brief: as §1
[6] = molecular target: T1, Gonadotropin-releasing hormone receptor (Rattus norvegicus); assay: In vitro antagonist activity at GNRHR in CD rat anterior pituitary gland assessed as inhibition of LH-RH-stimulated LH release at compound to LH-RH molar ratio of 28 after 4 hrs by radioimmunoassay; conditions: concentration not given here; method in brief: as §1
Rattus norvegicus [7] = assay: Antiovulatory activity in CD rat assessed as blockade of ovulation at 5 mg, sc administered as six doses at 1200, 1230, 1300, 1350, 1400 and 1450 hrs during proestrus stage measured during estrus stage by dissecting microscopic analysis; format: functional; method in brief: as §2
[8] = molecular target: T1, Gonadotropin-releasing hormone receptor (Rattus norvegicus); assay: In vitro antagonist activity at GNRHR in CD rat anterior pituitary gland assessed as inhibition of LH-RH-stimulated LH release at compound to LH-RH molar ratio of 20 after 4 hrs by radioimmunoassay; conditions: concentration not given here; method in brief: as §1
Rattus norvegicus [9] = assay: Antiovulatory activity in CD rat assessed as blockade of ovulation at 0.1 mg, sc administered as six doses at 1200, 1230, 1300, 1350, 1400 and 1450 hrs during proestrus stage measured during estrus stage by dissecting microscopic analysis; format: functional; conditions: in the assay text read “at 1 mg” for “at 0.1 mg”; method in brief: as §2
[10] = Solubility of the compound in water; format: physicochemical
Rattus norvegicus [11] = assay: Antiovulatory activity in CD rat assessed as blockade of ovulation at 3 mg, sc administered as six doses at 1200, 1230, 1300, 1350, 1400 and 1450 hrs during proestrus stage measured during estrus stage by dissecting microscopic analysis; format: functional; method in brief: as §2
[12] = molecular target: T1, Gonadotropin-releasing hormone receptor (Rattus norvegicus); assay: In vitro antagonist activity at GNRHR in CD rat anterior pituitary gland assessed as inhibition of LH-RH-stimulated LH release at compound to LH-RH molar ratio of 200 after 4 hrs by radioimmunoassay; conditions: concentration not given here; method in brief: as §1
[13] = molecular target: T1, Gonadotropin-releasing hormone receptor (Rattus norvegicus); assay: In vitro antagonist activity at GNRHR in CD rat anterior pituitary gland assessed as inhibition of LH-RH-stimulated LH release at compound to LH-RH molar ratio of 2000 after 4 hrs by radioimmunoassay; conditions: concentration not given here; method in brief: as §1

| ED50 [3] [molar ratio] | Compound | ED50 (Rattus norvegicus [2]) [mg] | inhibition (INH) (Rattus norvegicus [4]) [%] | further results |
| --- | --- | --- | --- | --- |
| 19 | CCNC(=O)[C@@H]1CCCN1C(=O)[C@H](CCCNC(=N)N)NC(=O)[C@H](CC(C)C)NC(=O)[C@@H](Cc1ccccc1)NC(=O)[C@H](Cc1ccc(O)cc1)NC(=O)[C@H](CO)NC(=O)[C@H](Cc1c[nH]c2ccccc12)NC(=O)[C@H](COCc1ccccc1)NC(=O)OC(C)(C)C.Cl | >10 | 0 | inhibition [1]: 91% |
| – | CC(C)C[C@H](NC(=O)CNC(=O)[C@H](Cc1ccc(O)cc1)NC(=O)[C@H](CO)NC(=O)[C@H](Cc1c[nH]c2ccccc12)NC(=O)[C@H](Cc1cnc[nH]1)NC(=O)OCc1ccccc1)C(=O)N[C@@H](CCCNC(=N)N)C(=O)N1CCC[C@H]1C(=O)NCC(=O)O (HELM PEPTIDE1{[O=C(OCc1ccccc1)[*:2]].H.W.S.Y.G.L.R.P.G}$$$$V2.0) | – | – | inhibition [5]: 17% |
| 22.3 | CCNC(=O)[C@@H]1CCCN1C(=O)[C@H](CCCNC(=N)N)NC(=O)[C@H](CC(C)C)NC(=O)[C@@H](CC(C)C)NC(=O)[C@H](Cc1ccc(O)cc1)NC(=O)[C@H](CO)NC(=O)[C@H](Cc1c[nH]c2ccccc12)NC(=O)[C@H](CCC(N)=O)NC(=O)OCc1ccccc1.Cl | >1 | 20 | inhibition [6]: 60% |
| 1.5 | CCNC(=O)[C@@H]1CCCN1C(=O)[C@H](CCCNC(=N)N)NC(=O)[C@H](CC(C)C)NC(=O)[C@@H](Cc1c[nH]c2ccccc12)NC(=O)[C@H](Cc1ccc(O)cc1)NC(=O)[C@H](CO)NC(=O)[C@H](Cc1c[nH]c2ccccc12)NC(=O)[C@@H](NC(=O)OCc1ccccc1)[C@@H](C)CC.Cl | >5 | – | inhibition (INH) (Rattus norvegicus [7]): 0%; inhibition [8]: 100% |
| – | CC(C)C[C@H](NC(=O)CNC(=O)[C@H](Cc1ccc(O)cc1)NC(=O)[C@H](CO)NC(=O)[C@H](Cc1c[nH]c2ccccc12)NC(=O)[C@H](Cc1cnc[nH]1)NC(=O)OCc1ccccc1)C(=O)N[C@@H](CCCNC(=N)N)C(=O)N1CCC[C@H]1C(=O)O (HELM PEPTIDE1{[O=C(OCc1ccccc1)[*:2]].H.W.S.Y.G.L.R.P}$$$$V2.0) | – | – | inhibition [5]: 10% |
| – | CC(C)C[C@H](NC(=O)[C@@H](Cc1c[nH]c2ccccc12)NC(=O)[C@H](Cc1ccc(O)cc1)NC(=O)[C@H](CO)NC(=O)[C@H](Cc1c[nH]c2ccccc12)NC(=O)[C@H](COCc1ccccc1)NC(=O)OC(C)(C)C)C(=O)N[C@@H](CCCNC(=N)N)C(=O)N1CCC[C@H]1C(=O)NCC(N)=O.Cl | 0.05 | – | inhibition (INH) (Rattus norvegicus [9]): 100%; solubility [10]: 1000 µg/mL |
| – | CC(=O)O.CCNC(=O)[C@@H]1CCCN1C(=O)[C@H](CCCNC(=N)N)NC(=O)[C@H](CC(C)C)NC(=O)[C@H]1CCCN1C(=O)[C@H](Cc1ccc(O)cc1)NC(=O)[C@H](CO)NC(=O)[C@H](Cc1c[nH]c2ccccc12)NC(=O)[C@H](CCC(N)=O)NC(=O)OCc1ccccc1 | 1 | – | inhibition (INH) (Rattus norvegicus [11]): 100%; inhibition [12]: 74% |
| 300 | CC(=O)O.CCNC(=O)[C@@H]1CCCN1C(=O)[C@H](CCCNC(=N)N)NC(=O)[C@H](CC(C)C)NC(=O)[C@@H](CC(N)=O)NC(=O)[C@H](Cc1ccc(O)cc1)NC(=O)[C@H](CO)NC(=O)[C@H](Cc1c[nH]c2ccccc12)NC(=O)[C@H](CCC(N)=O)NC(=O)OCc1ccccc1 | >1 | 20 | inhibition [13]: 100% |
